Bioassay records as filed in PubChem.
A selection: hits, their analogues and other compounds. The true share with any hit is near 2.2%.
HDAC3 inh: inhibitors of human histone deacetylase 3; O15379; recombinant HDAC3, fluorogenic peptide/trypsin coupled, fluorescence; inhibition, % at 8.3 µM; 320,000 tested, 0.15% active; in the data active = inhibition above about 26%, passing the limit was not always enough
Target sequence (O15379 whole entry, looked up): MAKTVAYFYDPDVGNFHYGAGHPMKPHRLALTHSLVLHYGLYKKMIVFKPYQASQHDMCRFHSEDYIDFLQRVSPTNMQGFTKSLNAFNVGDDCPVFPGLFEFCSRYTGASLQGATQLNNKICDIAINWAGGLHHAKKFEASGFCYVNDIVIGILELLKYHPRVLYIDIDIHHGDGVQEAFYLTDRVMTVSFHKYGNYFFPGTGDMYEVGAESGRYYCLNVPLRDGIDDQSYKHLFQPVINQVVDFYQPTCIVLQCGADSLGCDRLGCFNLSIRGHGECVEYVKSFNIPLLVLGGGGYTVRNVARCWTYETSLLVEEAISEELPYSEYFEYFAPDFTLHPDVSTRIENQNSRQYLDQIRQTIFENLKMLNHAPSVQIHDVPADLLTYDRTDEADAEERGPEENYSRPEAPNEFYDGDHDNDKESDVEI
AI-2 QS modul: modulates the Vibrio harveyi AI-2 quorum sensing system | AID 2094 | Vibrio harveyi JMH597 AI-2 luminescence/OD600 ratio, 9 h; active compounds read low; strain lacks LuxN and CqsS sensors; 0 = neutral-control median | activity change, % at 7.5 µM | 300,000 tested, 0.4% active; in the data active = activity change below about -75%, passing the limit was not always enough;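 also: luminescence divided by OD600 gain over 9 h not by final OD600 alone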
PolyA inhibitor: yeast polyadenylation inhibition; S. cerevisiae SKY197-pL101 polyadenylation reporter, beta-gal luminescence; efflux-impaired pdr1/pdr3 knockout yeast; score 100 = 6 SD above DMSO; activity score, % at 12 µM; 300,000 tested, 0.02% active; AID 1875;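 active = lowest replicate activity score at least 50, where 100 means six control SD above control mean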;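 also: yeast exposed to compound for 9 h at 30 °C; higher score means more reporter readthrough which indicates perturbed polyadenylation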
Efflux pump mplx: antifungal efflux pump inhibition, Nile Red retention. 330,000 tested, 0.44% active. inhibition, % at 10 µM. S. cerevisiae Candida pump triplex;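 active = plate passing quality check with inhibition over a set limit, or well fluorescence over plate mean plus 4 SD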;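 also: Nile Red retained in pooled yeast measured as flow cytometry median fluorescence; 0% = buffer negative control and 100% = Enniatin B positive control; higher means more Nile Red kept so more efflux inhibition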
T cruzi repl: T. cruzi replication inhibition. T. cruzi beta-gal in NIH3T3, luminescence, 90 h. inhibition, % (no concentration beside the values). 300,000 tested, 1.4% active;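 active = mean inhibition across valid replicates above about 55%, limit read from the data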;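 also: signal also drops with host cell toxicity which is not excluded here; 0% = plate median of DMSO wells and 100% = zero luminescence signal; higher percent means less beta-gal luminescence so fewer parasites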
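assay system = mouse NIH/3T3 fibroblasts infected with β-gal-expressing T. cruzi Tulahuen C4 | input = 5,000 NIH/3T3 host cells per well | buffer or medium = DMEM plus 2% FBS | timing = 3 h host attachment, then at least 90 h co-culture | measured by = GalScreen luminescence, 60 min | evaluation = luminescence reflecting intracellular parasite burden, expressed as percent inhibition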
Yeast cmpd fluor: compound fluorescence in yeast efflux pump counter-screen; shares compounds with Efflux pump mplx; S. cerevisiae AD/pABC3, flow cytometry; fluorescence ratio to DMSO, % at 10 µM; 1,700 tested, 4% active; AID 588517;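 active = fluorescence ratio to DMSO above its plate's cutoff, the plate mean ratio plus 5 SD, cut at about 210% in these data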;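 also: unstained yeast with no Nile Red so the signal is compound autofluorescence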
Mdr1 pump inh: inhibitors of Candida albicans Mdr1 efflux pump; shares compounds with Efflux pump mplx; S. cerevisiae AD/CaMDR1, Nile Red efflux, flow cytometry; inhibition, % at 10 µM; 1,700 tested, 1% active; AID 588518; in the data active = inhibition above about 26%;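 also: 0% = DMSO vehicle and 100% = reference inhibitor; higher means more Nile Red retained so more efflux inhibition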
Cdr2 pump inh: Candida Cdr2 efflux pump inhibition; shares compounds with Efflux pump mplx; S. cerevisiae AD/CaCDR2, Nile Red retention, flow cytometry; Nile Red retention ratio vs DMSO, % at 10 µM; 1,700 tested, 4% active; in the data active = Nile Red retention ratio vs DMSO above about 190%;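 also: higher ratio means more blocking of Cdr2 efflux of the dye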
Cdr1 pump inh: Candida Cdr1 efflux pump inhibition. shares compounds with Efflux pump mplx. S. cerevisiae AD/CaCDR1, Nile Red efflux, flow cytometry. inhibition, % at 10 µM. 1,700 tested, 1% active;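 active = inhibition above the screen-wide mean plus twice its standard deviation, cut at about 32% in these data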
The depositor's hits bear a star.

`COc1ccccc1NC(=O)/C(C#N)=C/c1ccc(OCCN2CCOCC2)c(OC)c1` gave HDAC3 inh 6, AI-2 QS modul 18, PolyA inhibitor -3, Efflux pump mplx 0 and T cruzi repl -14.
COc1ccc(NC(=O)CN(Cc2ccco2)Cc2ccco2)cc1S(=O)(=O)N1CCCCC1 was read as HDAC3 inh -1 and Efflux pump mplx 0.
For O=[N+]([O-])c1cc2cccnc2c2ncccc12 the results were HDAC3 inh 5, AI-2 QS modul -4, PolyA inhibitor -7, Efflux pump mplx 0 and T cruzi repl 24.
`CC1=C(C(=O)O)N2C(=O)C(NC(=O)c3ccc(F)cc3)C2SC1` (configuration not stated) gave HDAC3 inh 5 and Efflux pump mplx 0.
Screening C/C(=N\NC(=S)Nc1c(C)cccc1C)c1cc2ccccc2o1 returned AI-2 QS modul 15, PolyA inhibitor 8, Efflux pump mplx 1 and T cruzi repl 46.
O=C(NCCNC(=O)c1cc(Cl)ccc1Cl)c1cnccn1 was read as HDAC3 inh 2, AI-2 QS modul -9, PolyA inhibitor -10, Efflux pump mplx 0 and T cruzi repl -8.
`O=C(Nc1ccc(NC(=O)c2ccc(Cl)cc2Cl)cc1)c1cccs1` gave HDAC3 inh -13, AI-2 QS modul 6, PolyA inhibitor 17, Efflux pump mplx 1.3*, T cruzi repl -9, Yeast cmpd fluor 98, Mdr1 pump inh 0, Cdr2 pump inh 85 and Cdr1 pump inh 0.
`O=C(Nc1ccc(S(=O)(=O)N2CCCCC2)cc1)C1CC1` gave HDAC3 inh -3, AI-2 QS modul 16, PolyA inhibitor -16, Efflux pump mplx 0 and T cruzi repl 15.
`Cc1ccc(NC2CCCN(C(=O)Cc3nonc3C)C2)cc1C` (configuration not stated) gave HDAC3 inh 1, AI-2 QS modul 25, PolyA inhibitor 9, Efflux pump mplx 0 and T cruzi repl 11.
Cc1cc2c([nH]c3ccccc32)c2c1OC(C)(C)C=C2 was read as HDAC3 inh 7, AI-2 QS modul -2, PolyA inhibitor -5, Efflux pump mplx 1.5*, T cruzi repl 0, Yeast cmpd fluor 96, Mdr1 pump inh 0, Cdr2 pump inh 104 and Cdr1 pump inh 0.
For CCn1c(NCc2ccccc2NS(=O)(=O)c2ccc(C)cc2)nc2ccccc21 the results were AI-2 QS modul 53, PolyA inhibitor 19, Efflux pump mplx 0 and T cruzi repl 17.
For COC(=O)CCNC(=O)c1ccc2nc(Cc3ccc(OC)c(OC)c3)oc2c1 the results were HDAC3 inh 8, AI-2 QS modul 20, PolyA inhibitor -2, Efflux pump mplx 0 and T cruzi repl -11.
Screening COc1ccc2c(c1)OC[C@H]1[C@H]2N2C(=O)c3cc(C)ccc3NC(=O)[C@@]2(C)[C@H]1c1ccccc1 returned HDAC3 inh 15, Efflux pump mplx 5.1*, Yeast cmpd fluor 121, Mdr1 pump inh 1, Cdr2 pump inh 121 and Cdr1 pump inh 0.
COc1ccccc1NC(=S)N=Nc1c(O)[nH]c2ccc(Br)cc12 was read as AI-2 QS modul 39, PolyA inhibitor 0, Efflux pump mplx 0 and T cruzi repl 39.
For CCc1ccccc1NNC(=O)c1cc(C)on1 the results were AI-2 QS modul 17, PolyA inhibitor -7, Efflux pump mplx 0 and T cruzi repl -4.
Screening COCCOC(=O)c1c(C)oc2ccc(NS(=O)(=O)c3ccc(F)cc3)cc12 returned HDAC3 inh -1, AI-2 QS modul 21, PolyA inhibitor -14, Efflux pump mplx 0.4*, T cruzi repl 7, Yeast cmpd fluor 94, Mdr1 pump inh 0, Cdr2 pump inh 89 and Cdr1 pump inh 0.
Screening CCc1ccc(C2=CC(c3cc(Br)ccc3F)n3ncnc3N2)cc1 (configuration not stated) returned HDAC3 inh -1, Efflux pump mplx 0.9*, Yeast cmpd fluor 102, Mdr1 pump inh 0, Cdr2 pump inh 105 and Cdr1 pump inh 0.
CCCCNC(=O)OCC(CC)NC(=O)OC(C)C (configuration not stated) was read as HDAC3 inh 3, AI-2 QS modul 21, PolyA inhibitor -8, Efflux pump mplx 1.9*, T cruzi repl -2, Yeast cmpd fluor 101, Mdr1 pump inh 0, Cdr2 pump inh 106 and Cdr1 pump inh 0.
COc1cc(/C=C2\SC(=Nc3ccccc3OC)NC2=O)ccc1O was read as HDAC3 inh -5, AI-2 QS modul 2, PolyA inhibitor -3, Efflux pump mplx 0.6*, T cruzi repl -13, Yeast cmpd fluor 110, Mdr1 pump inh 0, Cdr2 pump inh 107 and Cdr1 pump inh 0.
For O=C1c2ccccc2C(=O)N1CN(C(=O)COc1ccccc1)c1ccc(F)cc1 the results were HDAC3 inh -2, AI-2 QS modul 20, PolyA inhibitor 10, Efflux pump mplx 8.0*, T cruzi repl 5, Yeast cmpd fluor 91, Mdr1 pump inh 0, Cdr2 pump inh 89 and Cdr1 pump inh 0.
